Structures are written as SMILES. A value given as a limit tells only on which side of the number the result lay.

The test system of this assay is RBL-2H3. As to the kind of experiment: Inhibition of IgE receptor/FcERI mediated leukotriene release from rat RBL-2H3 cells. In kind it is functional, cell-based. Put shortly: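 RBL-2H3 rat mast cells were sensitized with monoclonal anti-DNP IgE ([…]) for 1 h at 37 °C, washed to remove unbound IgE, and overlaid with PIPES-buffered saline containing 1 mM CaCl2. Cells were preincubated with compound or vehicle, then challenged with 20 ng/mL DNP-BSA for 30 min at 37 °C and centrifuged at 200g for 10 min at 4 °C. LTC4 was measured in cell-free supernatants and reported as IC50.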
A word on the IC50: it is the point on the concentration scale where inhibition reaches its midpoint. Read a low IC50 as greater potency. As to `C[C@@H](/N=C(\S)Nc1ccccn1)c1cccc2ccccc12`, the concentration for half-maximal inhibition (IC50) was more than 100 µM.

As to `Cc1csc(N/C(S)=N/[C@H](C)c2cccc3ccccc23)n1`, the concentration for half-maximal inhibition (IC50) was 25.9 µM.

In the case of `Oc1ccc(CC/N=C(\S)Nc2ccccn2)cc1`, the IC50 amounted to 8.5 µM.

`C[C@@H](/N=C(\S)Nc1ccc(Cl)cn1)c1cccc2ccccc12` displayed an IC50 of more than 100 µM.

`Cc1cc(C)nc(N/C(S)=N/[C@@H](C)c2cccc3ccccc23)c1` showed an IC50 of more than 100 µM.

`Oc1ccc(CC/N=C(\S)Nc2ccc(Br)cn2)cc1` returned a 50% inhibitory concentration (IC50) of 16.8 µM.

Turning to `CCOC(=O)Cc1csc(/N=C(\S)N[C@H](C)c2cccc3ccccc23)n1`, the concentration for half-maximal inhibition (IC50) was found to be 0.002 µM. Compared with the last molecule, the IC50 is about 8400-fold lower.

With `Cc1ccc(N/C(S)=N/[C@@H](C)c2cccc3ccccc23)nc1`, the IC50 is more than 100 µM.

In the case of `C[C@H](/N=C(\S)Nc1ccccn1)c1cccc2ccccc12`, the IC50 was more than 100 µM.

The molecule `Oc1ccc(CC/N=C(\S)Nc2ccc(Cl)cn2)cc1` gave an IC50 of 12.6 µM. This lies in the double-digit micromolar range.

`COc1cc2ncnc(Nc3cc(Br)c(O)c(Br)c3)c2cc1OC`: it took 6.8 µM to reach half-maximal inhibition (IC50).

`Cc1csc(N/C(S)=N/[C@@H](C)c2cccc3ccccc23)n1` gave a 50% inhibitory concentration (IC50) of 83.2 µM. This IC50 is about 12-fold higher than that of the molecule before.

Take `Cc1cc(C)nc(N/C(S)=N/[C@H](C)c2cccc3ccccc23)c1`: the IC50 was more than 100 µM.

In turn, `COc1ccc2nc(/N=C(\S)N[C@H](C)c3cccc4ccccc34)sc2c1` had an IC50 of more than 100 µM.

Molecule `Cc1cccc2sc(N/C(S)=N/[C@H](C)c3cccc4ccccc34)nc12` had an IC50 of more than 100 µM.

Turning to `C[C@H](/N=C(\S)Nc1nccs1)c1cccc2ccccc12`, the half-maximal inhibitory concentration (IC50) was more than 100 µM.

The molecule `C[C@@H](/N=C(\S)Nc1nc2ccccc2s1)c1cccc2ccccc12` registered an IC50 of 18.9 µM.

In the case of `S=C(NCCc1c[nH]c2ccccc12)Nc1ccc(Cl)cn1`, the IC50 turned out to be 4.9 µM.

The molecule `C[C@H](/N=C(\S)Nc1nc2ccccc2s1)c1cccc2ccccc12` showed an IC50 of more than 100 µM.

`S=C(NCCc1c[nH]c2ccccc12)Nc1ccc(Br)cn1` gave an IC50 of 6.1 µM. That is a single-digit micromolar value.

In turn, `Cc1cccc2sc(N/C(S)=N/[C@@H](C)c3cccc4ccccc34)nc12` registered a half-maximal inhibitory concentration (IC50) of more than 100 µM.

Take `Cc1ccc(N/C(S)=N/[C@H](C)c2cccc3ccccc23)nc1`: the midpoint of inhibition, the IC50, lay at 0.005 µM.

For the molecule `CCOC(=O)Cc1csc(/N=C(\S)N[C@@H](C)c2cccc3ccccc23)n1`, half-maximal inhibition (IC50) required 0.002 µM.

Consider `C[C@H](/N=C(\S)Nc1ccc(Br)cn1)c1cccc2ccccc12`, for which the concentration for half-maximal inhibition (IC50) is more than 100 µM.

For the molecule `Cc1cccc(N/C(S)=N/[C@@H](C)c2cccc3ccccc23)n1`, half-maximal inhibition (IC50) required 1.6 µM.

For the molecule `C[C@@H](/N=C(\S)Nc1nccs1)c1cccc2ccccc12`, the half-maximal inhibitory concentration (IC50) was more than 100 µM.

These data come from ChEMBL document CHEMBL1136558, “Inhibition of mast cell leukotriene release by thiourea derivatives” (Bioorg Med Chem Lett, 2003).
